Experimental data taken from ChEMBL document CHEMBL4177600, “Identification of novel PI3K inhibitors through a scaffold hopping strategy” (Bioorg Med Chem Lett, 2017).
Converted amounts (≈) assume the structure as drawn.

Experiments:
[1] = molecular target: PI3-kinase p110-delta/p85-alpha (Homo sapiens, UniProt O00329); assay: Inhibition of recombinant human full-length N-terminal His6-tagged p110delta/human full-length p85alpha expressed in baculovirus infected Sf21 insect cells using PIP2 as substrate by HTRF assay; settings: read-out: Ki(app)
Sequence of PI3-kinase p110-delta/p85-alpha (P27986 whole entry): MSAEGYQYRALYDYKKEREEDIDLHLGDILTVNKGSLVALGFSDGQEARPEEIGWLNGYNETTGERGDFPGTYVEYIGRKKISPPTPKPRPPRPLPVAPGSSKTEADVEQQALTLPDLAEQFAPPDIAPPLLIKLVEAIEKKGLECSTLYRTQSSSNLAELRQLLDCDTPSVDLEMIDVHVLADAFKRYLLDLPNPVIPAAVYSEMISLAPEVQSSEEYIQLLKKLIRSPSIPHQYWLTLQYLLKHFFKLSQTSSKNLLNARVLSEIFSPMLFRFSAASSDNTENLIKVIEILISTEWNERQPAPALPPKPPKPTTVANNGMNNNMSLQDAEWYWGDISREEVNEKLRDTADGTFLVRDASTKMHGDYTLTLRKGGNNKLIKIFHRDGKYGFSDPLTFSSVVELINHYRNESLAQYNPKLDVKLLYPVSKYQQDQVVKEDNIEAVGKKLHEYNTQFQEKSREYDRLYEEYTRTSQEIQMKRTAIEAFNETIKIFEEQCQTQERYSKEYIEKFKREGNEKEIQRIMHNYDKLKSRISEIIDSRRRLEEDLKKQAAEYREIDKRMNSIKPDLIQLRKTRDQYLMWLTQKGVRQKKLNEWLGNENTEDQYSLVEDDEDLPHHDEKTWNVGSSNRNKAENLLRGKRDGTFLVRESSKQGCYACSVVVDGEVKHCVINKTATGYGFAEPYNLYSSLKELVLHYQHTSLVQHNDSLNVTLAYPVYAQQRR
Sequence of PI3-kinase p110-delta/p85-alpha (O00329 whole entry): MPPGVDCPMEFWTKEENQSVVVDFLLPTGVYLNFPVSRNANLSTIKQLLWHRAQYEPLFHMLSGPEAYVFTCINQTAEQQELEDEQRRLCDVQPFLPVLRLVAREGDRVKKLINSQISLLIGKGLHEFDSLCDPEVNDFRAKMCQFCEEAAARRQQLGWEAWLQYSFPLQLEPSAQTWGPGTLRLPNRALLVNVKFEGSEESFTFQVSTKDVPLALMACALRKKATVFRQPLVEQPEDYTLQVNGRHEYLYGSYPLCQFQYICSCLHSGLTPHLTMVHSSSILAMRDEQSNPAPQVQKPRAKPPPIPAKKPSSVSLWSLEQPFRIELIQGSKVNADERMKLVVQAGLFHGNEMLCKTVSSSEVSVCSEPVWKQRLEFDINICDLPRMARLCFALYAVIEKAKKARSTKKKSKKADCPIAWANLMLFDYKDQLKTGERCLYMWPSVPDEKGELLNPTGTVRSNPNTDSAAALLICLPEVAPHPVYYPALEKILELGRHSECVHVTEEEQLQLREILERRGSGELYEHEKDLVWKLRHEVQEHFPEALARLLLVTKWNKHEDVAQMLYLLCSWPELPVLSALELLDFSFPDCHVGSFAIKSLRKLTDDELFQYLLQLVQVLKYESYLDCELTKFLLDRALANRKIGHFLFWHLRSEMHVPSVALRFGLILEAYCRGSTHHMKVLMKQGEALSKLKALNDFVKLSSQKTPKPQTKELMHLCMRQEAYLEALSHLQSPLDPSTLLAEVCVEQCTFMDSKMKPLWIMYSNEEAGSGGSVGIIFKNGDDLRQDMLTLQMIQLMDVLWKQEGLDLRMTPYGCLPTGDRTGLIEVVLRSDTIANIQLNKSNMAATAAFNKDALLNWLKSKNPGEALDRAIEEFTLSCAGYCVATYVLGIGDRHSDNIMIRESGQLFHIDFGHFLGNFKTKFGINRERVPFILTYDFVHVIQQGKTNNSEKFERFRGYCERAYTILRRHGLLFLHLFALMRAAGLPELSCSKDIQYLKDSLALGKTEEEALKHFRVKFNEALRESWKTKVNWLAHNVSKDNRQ

[2] = molecular target: Dual specificity tyrosine-phosphorylation-regulated kinase 1A (Homo sapiens) (UniProt Q13627); assay: Inhibition of DYRK1A (unknown origin) at 1 uM relative to control
In short: (§1)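 Kinase panel of 24 enzymes, each tested at 1 µM; percent inhibition reported as the average of two independent data points.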

[3] = molecular target: Serine/threonine-protein kinase PAK 1 (Homo sapiens) (UniProt Q13153); assay: Inhibition of recombinant human N-terminal GST/His6-tagged PAK1 (M1 to H545 residues) expressed in Sf9 insect cells at 1 uM using tetra(LRRWSLG) as substrate by filter binding method relative to control
Sequence of Serine/threonine-protein kinase PAK 1 (Homo sapiens) (Q13153 whole entry, the tested form may be a part): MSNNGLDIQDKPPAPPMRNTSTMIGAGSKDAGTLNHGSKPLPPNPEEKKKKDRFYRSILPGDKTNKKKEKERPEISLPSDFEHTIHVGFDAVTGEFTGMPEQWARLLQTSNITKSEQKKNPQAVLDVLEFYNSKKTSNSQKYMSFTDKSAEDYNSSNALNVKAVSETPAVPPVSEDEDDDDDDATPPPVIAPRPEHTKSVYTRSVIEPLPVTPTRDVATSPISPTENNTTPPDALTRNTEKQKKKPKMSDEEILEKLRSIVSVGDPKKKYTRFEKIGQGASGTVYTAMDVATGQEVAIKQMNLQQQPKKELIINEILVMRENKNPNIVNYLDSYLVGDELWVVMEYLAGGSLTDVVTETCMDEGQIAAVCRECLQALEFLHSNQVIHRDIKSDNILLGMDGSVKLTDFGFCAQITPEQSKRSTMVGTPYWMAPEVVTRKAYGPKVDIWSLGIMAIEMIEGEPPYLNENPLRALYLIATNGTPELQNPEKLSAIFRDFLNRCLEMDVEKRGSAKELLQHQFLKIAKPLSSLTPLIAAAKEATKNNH
In short: (§2)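 Single-point screen at 1 µM in a 24-kinase panel run externally; each value is the average of two independent data points. The detailed assay conditions are given only on the provider's site.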

[4] = molecular target: T1, 3-phosphoinositide-dependent protein kinase 1 (Homo sapiens) (UniProt O15530); assay: Inhibition of recombinant human N-terminal His6-tagged PDK1 (M1 to M460 residues) expressed in Sf9 insect cells at 1 uM using LRRWSLG as substrate by filter binding method relative to control; in short: as §2
T1 sequence (whole entry): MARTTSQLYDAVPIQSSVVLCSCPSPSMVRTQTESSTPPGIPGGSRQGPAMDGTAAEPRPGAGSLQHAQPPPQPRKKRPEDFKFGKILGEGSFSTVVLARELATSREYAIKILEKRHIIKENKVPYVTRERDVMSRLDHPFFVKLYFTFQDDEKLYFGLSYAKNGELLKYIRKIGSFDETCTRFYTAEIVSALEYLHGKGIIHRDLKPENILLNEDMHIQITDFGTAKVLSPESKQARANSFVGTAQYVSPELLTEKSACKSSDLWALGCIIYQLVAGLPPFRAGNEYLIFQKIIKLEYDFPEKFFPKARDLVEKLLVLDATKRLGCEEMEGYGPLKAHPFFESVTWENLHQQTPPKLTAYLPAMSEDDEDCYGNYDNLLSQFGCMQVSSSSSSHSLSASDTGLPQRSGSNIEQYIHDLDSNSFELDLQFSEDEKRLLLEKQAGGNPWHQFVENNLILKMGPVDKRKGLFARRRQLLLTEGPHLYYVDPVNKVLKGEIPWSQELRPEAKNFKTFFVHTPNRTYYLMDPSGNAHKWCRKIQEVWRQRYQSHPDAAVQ

[5] = molecular target: T2, Serine/threonine-protein kinase Sgk1 (Homo sapiens) (UniProt O00141); assay: Inhibition of recombinant human N-terminal GST-tagged SGK1 (M1 to L431 residues) expressed in baculovirus infected Sf9 cells at 1 uM using GSK3-derived peptide as substrate by filter binding method relative to control; in short: as §1
T2 sequence (whole entry): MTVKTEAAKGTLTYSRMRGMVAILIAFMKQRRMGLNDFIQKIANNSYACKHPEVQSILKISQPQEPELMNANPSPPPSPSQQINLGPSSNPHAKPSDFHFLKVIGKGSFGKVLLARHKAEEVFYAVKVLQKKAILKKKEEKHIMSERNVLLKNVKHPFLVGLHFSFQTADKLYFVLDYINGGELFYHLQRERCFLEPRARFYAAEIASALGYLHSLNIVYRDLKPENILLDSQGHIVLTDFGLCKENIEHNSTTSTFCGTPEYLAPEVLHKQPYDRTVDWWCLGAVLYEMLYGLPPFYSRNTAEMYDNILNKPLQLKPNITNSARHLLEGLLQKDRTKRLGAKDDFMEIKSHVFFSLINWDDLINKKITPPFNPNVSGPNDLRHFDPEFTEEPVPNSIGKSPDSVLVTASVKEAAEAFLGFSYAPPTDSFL

[6] = Half-life in BALB-C mouse at 5 mg/kg, iv by LC-MS/MS analysis; type: ADME, organism-based; settings: in vivo
In short: (§3)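 BALB-C mice dosed IV (10% NMP/50% PEG300/40% saline) or PO (10% NMP/90% PEG300). Plasma sampled at 6 (IV) or 8 (PO) time points; compound measured by LC/MS/MS. Parameters from bicompartmental model fit; each value is the mean of 3 independent samples.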

[7] = Clearance in BALB-C mouse at 5 mg/kg, iv by LC-MS/MS analysis; type: ADME, organism-based; settings: in vivo
In short: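 Mice (BALB-C) given IV dose in 10% NMP/50% PEG300/40% saline; plasma sampled at 6 times, levels by LC/MS/MS.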

[8] = Volume of distribution in BALB-C mouse at 5 mg/kg, iv by LC-MS/MS analysis; type: ADME, organism-based; settings: in vivo
In short: (§4)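 BALB-C mice dosed IV in 10% NMP/50% PEG300/40% saline or PO in 10% NMP/90% PEG300. Plasma sampled at 6 (IV) or 8 (PO) time points and quantified by LC/MS/MS. Parameters come from a bicompartmental model fit; values are means of 3 independent samples. Plasma levels were compared with AKT-P EC50 from U2OS cells converted to ng/ml.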

[9] = AUC (infinity) in BALB-C mouse at 5 mg/kg, iv by LC-MS/MS analysis; type: ADME, organism-based; design: dose 5 mg/kg, time infinity, route intravenous; settings: in vivo; in short: as §3
[10] = Half-life in BALB-C mouse at 10 mg/kg, po by LC-MS/MS analysis; type: ADME, organism-based; settings: in vivo; in short: as §3
Mus musculus [11] = assay: Clearance in BALB-C mouse at 5 mg/kg, iv by LC-MS/MS analysis relative to hepatic blood flow; type: ADME, organism-based; settings: in vivo
U2OS = assay: Inhibition of AKT phosphorylation in human U2OS cells
[12] = molecular target: Serine/threonine-protein kinase mTOR (Homo sapiens, UniProt P42345); assay: Inhibition of recombinant human GST-tagged mTOR catalytic domain (1360 to 2549 residues) expressed in baculovirus expression system by AlexaFluor647-labeled kinase tracer 314 based LanthaScreen assay
[13] = Volume of distribution in BALB-C mouse at 3 mg/kg, iv by LC-MS/MS analysis; type: ADME, organism-based; settings: in vivo; in short: as §4
[14] = Tmax in BALB-C mouse at 9 mg/kg, po by LC-MS/MS analysis; type: ADME, organism-based; settings: in vivo; in short: as §4
[15] = AUC (infinity) in BALB-C mouse at 9 mg/kg, po by LC-MS/MS analysis; type: ADME, organism-based; design: dose 9 mg/kg, time infinity, route oral; settings: in vivo; in short: as §3
[16] = Half-life in BALB-C mouse at 9 mg/kg, po by LC-MS/MS analysis; type: ADME, organism-based; settings: in vivo; in short: as §3
[17] = Oral bioavailability in BALB-C mouse at 9 mg/kg by LC-MS/MS analysis; type: ADME, organism-based; settings: in vivo; in short: as §4
[18] = Tmax in BALB-C mouse at 5 mg/kg, po by LC-MS/MS analysis; type: ADME, organism-based; settings: in vivo; in short: as §4
Mus musculus [19] = assay: Time at which plasma concentration stays above cellular EC50 for inhibition of AKT phosphorylation in BALB-C mouse at 5 mg/kg, po measured up to 24 hrs by LC-MS/MS analysis; type: organism-based; settings: in vivo; in short: as §4

In the case of `CS(=O)(=O)N1CCN(Cc2nc3c(N4CCOCC4)nc(-c4cnc(N)nc4)cn3n2)CC1`, the Ki [1] is reported as 6.3 nM, the inhibition [2] is reported as < 25% and the inhibition [3] is reported as < 25%. For the same molecule, the inhibition [4] was < 25%, the inhibition [5] was < 25% and the half-life [6] was 0.26 h. It also gave a clearance [7] of 35.5 mL/min/kg, a Vd [8] of 2 L/kg and an AUC(0-inf) [9] of 2660 ng·h/mL. For the same molecule, the half-life [10] was 5.28 h, the CL (Mus musculus [11]) was < 50% and the EC50 (U2OS) was 0.04138 µg/mL (≈ 0.0872 µM).
With `CS(=O)(=O)N1CCN(Cc2cn3nc(-c4cnc(N)nc4)nc(N4CCOCC4)c3n2)CC1` the Ki [1] was 17.9 nM, the inhibition [2] was < 25% and the inhibition [3] was < 25%. For the same molecule, the inhibition [4] was < 25% and the inhibition [5] was < 25%.
With `CS(=O)(=O)N1CCN(Cc2cc3c(N4CCOCC4)nc(-c4cnc(N)nc4)cn3n2)CC1` the Ki [1] was 7.1 nM, the IC50 [12] was 1700 nM and the inhibition [2] was < 25%. The inhibition [3] was < 25%, the inhibition [4] was < 25% and the inhibition [5] was < 25%. For the same molecule, the Vd [13] was 0.6 L/kg, the Tmax [14] was 1 h and the AUC(0-inf) [15] was 5150 ng·h/mL. It also gave a half-life [16] of 2.84 h and a bioavailability [17] of 29.5%.
For `CS(=O)(=O)N1CCN(Cc2nc3c(N4CCOCC4)nc(-c4cnc(N)nc4)c(Cl)n3n2)CC1`, the Ki [1] was 3.4 nM, the IC50 [12] was 8170 nM and the inhibition [2] was < 25%. For the same molecule, the inhibition [3] was < 25%, the inhibition [4] was < 25% and the inhibition [5] was < 25%. The half-life [6] was 1.81 h, the clearance [7] was 10.8 mL/min/kg and the Vd [8] was 1.61 L/kg. The AUC(0-inf) [9] was 7730 ng·h/mL, the Tmax [18] was 1 h and the CL (Mus musculus [11]) was < 50%. The Time (Mus musculus [19]) was > 12 h.
